Measurements collected from several papers.
Compare with care: the assays were run in different laboratories.
KIT A829P: Mast/stem cell growth factor receptor Kit (KIT, Homo sapiens, UniProt P10721, A829P)
KIT autoinhibited: Mast/stem cell growth factor receptor Kit, autoinhibited (KIT, Homo sapiens, UniProt P10721)
KIT: Mast/stem cell growth factor receptor Kit (KIT, Homo sapiens, UniProt P10721)
KIT T670I/V559D: Mast/stem cell growth factor receptor Kit (KIT, Homo sapiens, UniProt P10721, T670I/V559D)
KIT D816H: Mast/stem cell growth factor receptor Kit (KIT, Homo sapiens, UniProt P10721, D816H)

CC1CCCN1c1nccc(-c2cnn3ncccc23)n1 (stereo not drawn)
remaining binding (KIT A829P; binding; 1 µM): 89%

Nc1ncnc2occ(-c3ccc(NC(=O)Nc4cc(C(F)(F)F)ccc4F)cc3)c12
remaining signal (KIT autoinhibited; cell-free assay; inhibitor; 20 µM): 0.05%

Cc1cc(NC(=O)c2cccc3cc(-c4cccc5[nH]nc(N)c45)ccc23)ccc1F
activity vs control (Mast/stem cell growth factor receptor Kit (KIT, Homo sapiens, UniProt P10721, V654A); enzyme activity; inhibitor; 0.1 µM): 63%

Cc1c[nH]c2nccc(Oc3c(F)cc(Nc4cc(Cl)nc(N)n4)cc3F)c12
remaining binding (KIT autoinhibited; cell-free assay; competition with immobilised ligand; 0.1 µM): 77%

Cc1ccc(C(=O)NCc2ccsc2)cc1C#Cc1cn(C(C)C)c2ncnc(N)c12
activity vs control (KIT; enzyme activity; inhibitor; 1 µM): -1%

CN(C)c1nccc(-c2cnn3ncccc23)n1
remaining binding (Mast/stem cell growth factor receptor Kit (KIT, Homo sapiens, UniProt P10721, V559D); binding; 1 µM): 100%

C[C@@H]1CN(c2cc(-c3n[nH]c4ccc(OC5(C)CC5)cc34)ncn2)C[C@H](C)O1
remaining binding (KIT T670I/V559D; cell-free assay; competition with immobilised ligand; 0.1 µM): 95%

N[C@@H]1CCN(c2nccc(-c3cnn4ncccc34)n2)C1
remaining binding (Mast/stem cell growth factor receptor Kit (KIT, Homo sapiens, UniProt P10721, L576P); binding; 1 µM): 97%

O=C(O)[C@H]1[C@H](Cn2nnc3ccccc3c2=O)CC[C@@H]1C(=O)c1ccc(OCCC2CCOCC2)cc1
remaining binding (KIT A829P; cell-free assay; competition with immobilised ligand; 1 µM): 84%

C[C@H]1CCN(c2nccc(-c3cnn4ncccc34)n2)C1
remaining binding (KIT D816H; binding; 1 µM): 84%

CN(C(=O)c1ccccc1)c1cc(N(C)c2ccc3c(c2)CCc2ccc(C(=O)NCCN4CCOCC4)cc2C3=O)ccc1F
remaining binding (KIT T670I/V559D; cell-free assay; competition with immobilised ligand; 1 µM): 99%

COc1cc(-c2cc(-c3ccc(N4CCNCC4)cc3)cnc2N)cc(OC)c1OC
inhibition (Mast/stem cell growth factor receptor Kit (KIT, Homo sapiens, UniProt P10721, D816V); enzyme activity; inhibitor; 1 µM): 8%

Cc1cnc(NC2CCOCC2)nc1-n1cnc(C(=O)NC(CN)c2cc(F)cc(Cl)c2)c1 (stereo not drawn)
remaining activity (KIT D816H; enzyme activity; inhibitor; radiometric; 1 µM): 96%

CC/C(=N\NC(=O)NCc1cccc(O)c1)c1ccc(O)c(C)c1O
inhibition (KIT; enzyme activity; inhibitor; 0.1 µM): -0.2%

CCCCN(CCCC)C(=O)CN1C[C@@H](c2cc(OC)c3c(c2)OCO3)[C@H](C(=O)O)[C@H]1CC(C)(C)CCC
remaining binding (KIT T670I/V559D; cell-free assay; competition with immobilised ligand; 1 µM): 79%
